Experimental data from ChEMBL document CHEMBL4190208, “Design, synthesis and characterization of novel quinacrine analogs that preferentially kill cancer over non-cancer cells through the down-regulation of Bcl-2 and up-regulation of Bax and Bad” (Eur J Med Chem, 2017).
Calls of active or inactive are those of the source. The rule behind the calls is not given here.

Key:
[1] = test system: MDA-MB-468; assay: Cytotoxicity against human MDA-MB-468 cells assessed as growth inhibition after 48 hrs by SRB assay; format: functional, cell-based; conditions: MDA-MB-468, 48 h
Summary of the method: (§1)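 Cells seeded at 5000–10,000 per well and exposed continuously for 48 h to seven concentrations ([…]). DMSO stocks were diluted in medium, final DMSO ≤0.1%, and matched DMSO medium served as the negative control. Viable cell mass was read by SRB. IC50 is the concentration giving 50% growth decrease versus control. Values are the mean of triplicates from at least two independent experiments.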

[2] = test system: MDA-MB-231; assay: Cytotoxicity against human MDA-MB-231 cells assessed as growth inhibition after 48 hrs by SRB assay; format: functional, cell-based; conditions: MDA-MB-231, 48 h; summary of the method: as §1
[3] = test system: MCF7; assay: Cytotoxicity against human MCF7 cells assessed as growth inhibition after 48 hrs by SRB assay; format: functional, cell-based; conditions: MCF7, 48 h; summary of the method: as §1
[4] = test system: 184B5; assay: Cytotoxicity against human 184B5 cells assessed as growth inhibition after 48 hrs by SRB assay; format: cell-based; conditions: 184B5, 48 h; summary of the method: as §1
[5] = test system: MCF-10A; assay: Cytotoxicity against human MCF10A cells assessed as growth inhibition after 48 hrs by SRB assay; format: cell-based; summary of the method: as §1
[6] = Selectivity index, ratio of IC50 for human MCF10A cells to IC50 for human MDA-MB-231 cells; format: toxicity; conditions: MCF10A cells versus MDA-MB-231 cells, read-out: Ratio IC50
[7] = Selectivity index, ratio of IC50 for human MCF10A cells to IC50 for human MCF7 cells; format: toxicity; conditions: MCF10A cells versus MCF7 cells, read-out: Ratio IC50
[8] = test system: MDA-MB-468; assay: Anticlonogenic activity against human MDA-MB-468 cells at 3.5 uM after 12 days; format: functional, cell-based
[9] = test system: MCF7; assay: Anticlonogenic activity against human MCF7 cells at 3.5 uM after 12 days; format: functional, cell-based
[10] = test system: HeLa; assay: Anticlonogenic activity against human HeLa cells at 3.5 uM after 12 days; format: functional, cell-based
[11] = test system: MDA-MB-231; assay: Cell cycle arrest in human MDA-MB-231 cells assessed as accumulation at sub-G1 phase at 6 uM after 48 hrs by flow cytometric method; format: functional, cell-based
[12] = test system: 184B5; assay: Cell cycle arrest in human 184B5 cells assessed as accumulation at sub-G1 phase at 6 uM after 48 hrs by flow cytometric method; format: ADME, cell-based; conditions: 184b5, 48 h
[13] = test system: MDA-MB-231; assay: Induction of apoptosis in human MDA-MB-231 cells assessed as change in cell morphology at 6 uM after 24 hrs by acridine orange/ethidium bromide staining-based confocal microscopic method; format: functional
[14] = test system: MDA-MB-231; assay: Induction of apoptosis in human MDA-MB-231 cells assessed as increase in PARP cleavage at 6 uM after 24 hrs by Western blot method; format: functional, cell-based
[15] = test system: MDA-MB-231; assay: Induction of apoptosis in human MDA-MB-231 cells at 6 uM after 24 hrs by TUNEL assay; format: functional, cell-based
[16] = test system: MCF7; assay: Induction of apoptosis in human MCF7 cells at 6 uM after 24 hrs by TUNEL assay; format: functional, cell-based
[17] = test system: MDA-MB-231; assay: Induction of apoptosis in human MDA-MB-231 cells assessed as downregulation of Bcl-2 expression at 6 uM after 24 to 72 hrs by Western blot method; format: functional, cell-based
[18] = test system: MDA-MB-231; assay: Induction of apoptosis in human MDA-MB-231 cells assessed as upregulation of Bad expression at 6 uM after 24 to 72 hrs by Western blot method; format: functional, cell-based
[19] = test system: MDA-MB-231; assay: Induction of apoptosis in human MDA-MB-231 cells assessed as upregulation of Bax expression at 6 uM after 24 to 72 hrs by Western blot method; format: functional, cell-based
[20] = test system: MDA-MB-231; assay: Induction of apoptosis in human MDA-MB-231 cells assessed as increase in cytochrome c levels in mitochondria at 6 uM after 24 to 72 hrs by Western blot method; format: functional, cell-based
[21] = test system: MDA-MB-231; assay: Effect on Bcl-XL levels in human MDA-MB-231 cells at 6 uM after 24 to 72 hrs by Western blot method; format: functional, cell-based
[22] = test system: MCF7; assay: Induction of apoptosis in human MCF7 cells assessed as upregulation of Bad expression at 4 to 6 uM after 48 hrs by Western blot method; format: functional, cell-based

SMILES	IC50 [1] [µM]	IC50 [2] [µM]	IC50 [3] [µM]	IC50 [4] [µM]	also measured
COc1ccc2nc3cc(Cl)ccc3c(NCCCN3C(=O)CSC3c3ccco3)c2c1 (stereo not given)	5.58	1.97	4.78	13.4	
COc1ccc2nc3cc(Cl)ccc3c(NCCCN3C(=O)CSC3c3c(Cl)cccc3Cl)c2c1 (stereo not given)	4.04	3.98	4.01	28.3	
COc1ccc2nc3cc(Cl)ccc3c(NCCCN3C(=O)CSC3c3ccc(N(C)C)cc3)c2c1 (stereo not given)	3.32	4.25	3.78	16.4	
COc1ccc2nc3cc(Cl)ccc3c(NCCCN3C(=O)CSC3c3ccc(C)cc3)c2c1 (stereo not given)	3.59	2.93	3.26	7.98	
COc1ccc2nc3cc(Cl)ccc3c(NCCCN3C(=O)CSC3c3ccc([N+](=O)[O-])cc3)c2c1 (stereo not given)	4.87	3.86	4.36	17.8	
COc1ccc2nc3cc(Cl)ccc3c(NCCCN3C(=O)CSC3c3ccccc3F)c2c1 (stereo not given)	3.91	1.95	2.93	8.16	
COc1ccc2nc3cc(Cl)ccc3c(NCCCN3C(=O)CSC3c3ccc(Br)cc3)c2c1 (stereo not given)	3.68	3.74	3.71	4.88	
COc1ccc2nc3cc(Cl)ccc3c(NCCCN3C(=O)CSC3c3ccccc3Br)c2c1 (stereo not given)	4.38	3.63	4	21.6	
COc1ccc2nc3cc(Cl)ccc3c(NCCCN3C(=O)CSC3c3c(F)cccc3Cl)c2c1 (stereo not given)	3.96	2.12	3.04	8.07	
COc1ccc2nc3cc(Cl)ccc3c(NCCCN3C(=O)CSC3c3ccccc3[N+](=O)[O-])c2c1 (stereo not given)	3.2	4.16	3.68	30.2	
COc1ccc2nc3cc(Cl)ccc3c(NCCCN3C(=O)CSC3c3ccc(N(c4ccccc4)c4ccccc4)cc3)c2c1 (stereo not given)	14.4	17.6	10.4	17.8	
COc1ccc2nc3cc(Cl)ccc3c(NCCCN3C(=O)CSC3c3ccccc3Cl)c2c1 (stereo not given)	3.89	3.85	3.87	13.2	
COc1ccc2nc3cc(Cl)ccc3c(NCCCN3C(=O)CSC3c3ccc(Cl)cc3)c2c1 (stereo not given)	4.19	3.73	3.96	4.58	
COc1ccc2nc3cc(Cl)ccc3c(NCCCN3C(=O)CSC3c3ccccc3)c2c1 (stereo not given)	2.54	3.55	3.23	8.06	
COc1ccc2nc3cc(Cl)ccc3c(NCCCN3C(=O)CSC3c3ccc(F)cc3F)c2c1 (stereo not given)	4.15	1.8	2.97	4.14	
COc1ccc2nc3cc(Cl)ccc3c(NCCCN3C(=O)CSC3c3c(F)cccc3F)c2c1 (stereo not given)	2.4	1.92	1.24	16.2	IC50 [5]: 18.2 µM; selectivity ratio [6]: 7.6; selectivity ratio [7]: 14.7; Activity [8]: Active; Activity [9]: Active; Activity [10]: Active; Activity [11]: Active; Activity [12]: Non-Toxic; Activity [13]: Active; Activity [14]: Active; Activity [15]: Active; Activity [16]: Active; Activity [17]: Active; Activity [18]: Active; Activity [19]: Active; Activity [20]: Active; Activity [21]: inactive; Activity [22]: Active
COc1ccc2nc3cc(Cl)ccc3c(NCCCN3C(=O)CSC3c3ccncc3)c2c1 (stereo not given)	5.1	1.11	2.27	16.8	
COc1ccc2nc3cc(Cl)ccc3c(NCCCN3C(=O)CSC3C3CCCCC3)c2c1 (stereo not given)	3.75	3.86	3.81	3.14	
COc1ccc2nc3cc(Cl)ccc3c(NCCCN3C(=O)CSC3c3cccs3)c2c1 (stereo not given)	4.61	6.76	3.31	18	
COc1ccc2nc3cc(Cl)ccc3c(NCCCN3C(=O)CSC3c3ccc[nH]3)c2c1 (stereo not given)	4.52	6.4	10.6	18.4	
COc1ccc2nc3cc(Cl)ccc3c(NCCCN3C(=O)CSC3c3ccc(Cl)cc3Cl)c2c1 (stereo not given)	4.15	4.05	4.1	7.22	
COc1ccc2nc3cc(Cl)ccc3c(NCCCN3C(=O)CSC3c3ccc(F)cc3)c2c1 (stereo not given)	4.26	1.89	3.07	12.1	
COc1ccc2nc3cc(Cl)ccc3c(NCCCN3C(=O)CSC3c3ccnc4ccccc34)c2c1 (stereo not given)	6.64	3.7	6.55	13.1	
